We go through 34 compounds from ChEMBL document CHEMBL1144844, “Synthesis and characterization of 5,6,7,8-tetrahydroquinoline C5a receptor antagonists” (Bioorg Med Chem Lett, 2008).

The target in series [1] is T1, C5a anaphylatoxin chemotactic receptor 1 (Homo sapiens, UniProt P21730).
T1 sequence (P21730 whole entry): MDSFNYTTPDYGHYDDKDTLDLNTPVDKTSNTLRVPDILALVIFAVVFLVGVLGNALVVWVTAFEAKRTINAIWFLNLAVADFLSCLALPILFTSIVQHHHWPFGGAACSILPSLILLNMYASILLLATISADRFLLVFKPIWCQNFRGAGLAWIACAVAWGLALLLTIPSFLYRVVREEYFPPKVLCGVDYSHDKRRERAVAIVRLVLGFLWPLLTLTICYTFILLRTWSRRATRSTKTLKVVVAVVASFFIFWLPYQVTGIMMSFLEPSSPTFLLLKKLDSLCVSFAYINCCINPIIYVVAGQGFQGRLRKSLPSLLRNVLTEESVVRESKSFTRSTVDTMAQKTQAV
In words: Antagonist activity at human C5a receptor in U937 cells assessed as inhibition of anaphylatoxin-induced intracellular calcium mobilization. Format: functional, cell-based, U-937. For orientation: Calcium flux is commonly read through the fluorescence of an indicator in the cells.

Series [2] concerns the target T1, C5a anaphylatoxin chemotactic receptor 1. As to the kind of experiment: Displacement of [125I]C5a from human C5a receptor in U937 cells. Type of series: cell-based, U-937. (In general: Displacement assays read how much labelled ligand stays bound in the presence of the test substance.)
A short description of series [3]: Metabolic stability in human liver microsomes. Format: ADME, Microsome.
Series [4] is described as follows: Metabolic stability in human liver microsomes after 10 mins. Type of series: ADME, Microsome. Particulars: read-out: Stability.
Series [5] is described as follows: Cmax in rat at 10 mg/kg, po. Format: ADME, organism-based. Also noted: dose 10 mg/kg, route oral. Particulars: in vivo. A digest of the protocol: (§1)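 Rat pharmacokinetics with single doses: oral at 10 mg/kg and intravenous at 2 mg/kg, n = 4. Cmax and half-life were taken from the oral arm, and bioavailability from comparison of the oral and intravenous exposures.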

Series [6] in a line: Half life in rat at 10 mg/kg, po. Format: ADME, organism-based. Also noted: dose 10 mg/kg, route oral. The note with it: in vivo. A digest of the protocol:
as §1

The nature of series [7]: Oral bioavailability in rat at 10 mg/kg. Format: ADME, organism-based. Particulars: in vivo. An outline of the steps: as §1
A short description of series [8]: Clearance in rat at 2 mg/kg, iv. The note with it: in vivo.

For the compound `CCc1cccc(CC)c1-c1cc(OC)c2c(n1)CCCC2N1CCc2ccccc2C1` (stereo unspecified), the IC50 in series [1] turned out to be 1.1 µM.

As for `CCc1cccc(CC)c1-c1ccc2c(n1)CCCC2N(CC)c1cccc2ccccc12` (stereo unspecified), the IC50 in series [1] was > 10 µM. The same measure, in the same setting: then `CCc1cccc(CC)c1-c1cc(OC)c2c(n1)CCCC2N(CC)c1cccc2c1CCCC2` (stereo unspecified), with 0.22 µM; and `CCc1cccc(CC)c1-c1cc(OC)c2c(n1)CCCC2N1CCc2c(cccc2C(F)(F)F)C1` (stereo unspecified), with > 10 µM.

Turning to `CCNC1CCCc2nc(-c3c(CC)cccc3CC)cc(OC)c21` (stereo unspecified), the IC50 in series [1] is > 10 µM. On the same count and under the same terms, then `CCc1cccc(CC)c1-c1cc(OC)c2c(n1)CCCC2N(C)c1cccc2ccccc12` (stereo unspecified), with 0.17 µM; and `CCN(c1cccc2ccccc12)C1CCCc2nc(-c3ccccc3)cc(OC)c21` (stereo unspecified), with > 10 µM; and `CCN(c1cccc2ccccc12)C1CCCc2nc(-c3ccsc3)cc(OC)c21` (stereo unspecified), with > 10 µM. Still for that read-out and setting: then `CCN(c1cccc2ccccc12)C1CCCc2nc(-c3ccccc3C(C)C)cc(OC)c21` (stereo unspecified), with 1.7 µM; and `CCc1ccccc1-c1cc(OC)c2c(n1)CCCC2N(CC)c1cccc2ccccc12` (stereo unspecified), with 0.65 µM; and `CCN(c1cccc2ccccc12)C1CCCc2nc(-c3ccc4c(c3)OCO4)cc(OC)c21` (stereo unspecified), with > 10 µM. Same read-out and setting: then `CCN(c1cccc2ccccc12)C1CCCc2nc(-c3cccnc3)cc(OC)c21` (stereo unspecified), with > 10 µM. Consider `CCc1cccc(CC)c1-c1cc(OC)c2c(n1)CCCC2N(C)c1ccc2ccccc2c1` (stereo unspecified), for which the IC50 in series [1] was > 10 µM.

Take `CCc1cccc(CC)c1-c1cc(OC)c2c(n1)CCCC2N(C)c1c(C)ccc2ccccc12` (stereo unspecified): in series [1], the IC50 was found to be 1.5 µM. For `CCN(c1cccc2ccccc12)C1CCCc2nc(-c3c(OC)cccc3OC)cc(OC)c21` (stereo unspecified), the IC50 in series [1] amounted to 1.8 µM. Moreover, in series [2], the Ki came out at 1.2 µM. For `CCc1cccc(CC)c1-c1cc(OC)c2c(n1)CCCC2N(CCO)c1cccc2ccccc12` (stereo unspecified), in that order: 0.19 µM and 0.18 µM. For the compound `CCN(c1cccc2ccccc12)C1CCCc2nc(-c3ccccc3-c3ccccc3)cc(OC)c21` (stereo unspecified), the IC50 in series [1] was > 10 µM.

With `CCN(c1cccc2ccccc12)C1CCCc2nc(-c3c(C)cccc3C)cc(OC)c21` (stereo unspecified), the IC50 in series [1] amounted to 0.13 µM.

In the case of `CCc1cccc(CC)c1-c1cc(CC)c2c(n1)CCCC2N(C)Cc1cccc2ccccc12` (stereo unspecified), the IC50 in series [1] is > 10 µM. Same read-out and setting: next, `CCc1cccc(CC)c1-c1cc(CC)c2c(n1)CCCC2N(CC)Cc1ccccc1` (stereo unspecified): > 10 µM; `CCc1cccc(CC)c1-c1cc(OC)c2c(n1)CCCC2N1CCc2cc(OC)c(OC)cc2C1` (stereo unspecified): > 10 µM. Same read-out and setting: then `CCc1cccc(CC)c1-c1cc(OC)c2c(n1)CCCC2N(C)c1cccc2cc(OC)ccc12` (stereo unspecified), with 0.18 µM; and `CCc1cccc(CC)c1-c1cc(OC)c2c(n1)CCCC2N(C)c1cccc2c(OC)cccc12` (stereo unspecified), with > 10 µM; and `CCc1cccc(CC)c1-c1cc(OC)c2c(n1)CCCC2N1CCc2ccc(C(F)(F)F)cc2C1` (stereo unspecified), with > 10 µM.

Take `CCc1cccc(CC)c1-c1cc(OC)c2c(n1)CCCC2N1CCc2cccc(C(F)(F)F)c2C1` (stereo unspecified): the IC50 in series [1] is 0.27 µM.

For the compound `CCN(c1cccc2ccccc12)C1CCCc2nc(Cl)cc(OC)c21` (stereo unspecified), in series [1], the IC50 is > 10 µM.

Regarding `CCc1cccc(CC)c1-c1cc(OC)c2c(n1)CCCC2Nc1cccc2ccccc12` (stereo unspecified), in series [1], the IC50 was > 10 µM. For `CCc1cccc(CC)c1-c1cc(OC)c2c(n1)CCCC2N1CCc2ccc(OC)cc2C1` (stereo unspecified), the IC50 in series [1] is > 10 µM. Still for that read-out and setting: then `CCc1cccc(CC)c1-c1cc(Cl)c2c(n1)CCCC2N(CC)c1cccc2ccccc12` (stereo unspecified), with 2 µM. Regarding `CCc1cccc(CC)c1-c1cc(OC)c2c(n1)CCCC2N(CC)c1cccc2ccccc12` (stereo in doubt; 27), the half-life in series [3] was 0.9 h; in series [6], 1.8 h. Also, in series [4], the remaining at 10 min was 88%. In series [5], this compound displayed a Cmax of 1300 nM. Besides, the bioavailability in series [7] worked out at 59%. The compound further registered a clearance in series [8] of 31 mL/min/kg.

For the compound `CCc1cccc(CC)c1-c1cc(OC)c2c(n1)CCCC2N[C@H]1CCCc2ccccc21` (stereo in doubt; 38), in series [1], the IC50 amounted to 0.82 µM. In the case of `CCc1cccc(CC)c1-c1cc(OC)c2c(n1)CCCC2N[C@H]1CCCc2ccccc21` (stereo in doubt; 39), the half-inhibitory concentration (IC50) in series [1] amounted to 5.5 µM.

With `CCc1cccc(CC)c1-c1cc(OC)c2c(n1)CCCC2N[C@@H]1CCCc2ccccc21` (stereo in doubt; 40), in series [1], the IC50 turned out to be 1.9 µM. On the same count and under the same terms, next, `CCc1cccc(CC)c1-c1cc(OC)c2c(n1)CCCC2N[C@@H]1CCCc2ccccc21` (stereo in doubt; 41): 8.1 µM.

The term IC50 denotes the concentration that inhibits the measured activity by half. Broadly, the Ki is a measure of affinity in units of concentration, obtained from inhibition or displacement. A lower Ki goes with tighter binding. By half-life is commonly meant the time in which the quantity being followed falls by half. A low value points to rapid decline. As usually defined, the Cmax is the highest concentration seen after dosing. The term bioavailability denotes dose-corrected exposure relative to a reference, in per cent. What is called clearance is a measure of how efficiently the substance is removed, as volume per time. A low value points to a low capacity for elimination.
